# TRAIL sens C8 = caspase-8 TRAIL sensitization | inhibition (viability loss, TRAIL sensitization), % at 10 µM | AID 624354 | NB7+C8 cells + TRAIL, ATPlite viability luminescence | actives 1% (n = 360,000);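 active = compounds causing at least 50% loss of cell viability in the single-dose screen, relative to plate controls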
# FLuc act counter = affects firefly luciferase, flagging false hits in luciferase stimulation screens | 200,000 tested, under 10 active | AID 1027 | ATPlite luciferase biochemical, luminescence, 10 min; 0 = ATP-free wells, 1 = DMSO control | P08659 | activation factor at 10 µM;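 active = luciferase activation factor, scaled between plate controls, of at least 2 with compound at 10 µM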
# Target sequence (P08659 whole entry, looked up): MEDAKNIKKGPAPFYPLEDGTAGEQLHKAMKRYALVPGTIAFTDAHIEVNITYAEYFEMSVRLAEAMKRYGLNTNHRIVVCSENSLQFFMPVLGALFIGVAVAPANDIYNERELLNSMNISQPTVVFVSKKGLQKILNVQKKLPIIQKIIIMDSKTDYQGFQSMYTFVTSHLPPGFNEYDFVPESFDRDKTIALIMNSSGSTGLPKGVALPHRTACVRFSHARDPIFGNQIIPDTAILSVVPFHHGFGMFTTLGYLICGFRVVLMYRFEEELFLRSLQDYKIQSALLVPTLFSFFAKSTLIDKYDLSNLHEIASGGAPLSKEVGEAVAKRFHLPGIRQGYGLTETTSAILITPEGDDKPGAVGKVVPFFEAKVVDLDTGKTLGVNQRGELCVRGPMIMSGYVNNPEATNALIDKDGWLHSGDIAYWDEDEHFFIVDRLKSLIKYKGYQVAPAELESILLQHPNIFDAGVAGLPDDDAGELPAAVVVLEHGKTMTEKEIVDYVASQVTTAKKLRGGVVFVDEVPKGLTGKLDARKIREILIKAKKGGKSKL
#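 Material: Luciferase/luciferin reagent mix | Doses: Test compounds dosed from 2 mM stocks in 100% DMSO | Timing: 10 min incubation after luciferase reagent addition, room temperature | Measured by: Luminescence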
# FLuc inhib CS = inhibits firefly luciferase, flagging false hits in luciferase inhibition screens. AID 1006. actives 1.5% (n = 200,000). inhibition, % at 10 µM. ATPLite firefly luciferase biochemical luminescence, 10 min;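 active = inhibition above about 50% when tested at 10 µM, limit read from the data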
# PPC-1+TRAIL kill = PPC-1 cancer cell killing with TRAIL present; PPC-1 cells + TRAIL, ATPLite viability luminescence; cell killing (% activity), % at 4 µM or 5 µM; actives 0.41% (n = 220,000);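 active = cell killing above 50% in the first pass at 4 µM, then a duplicate retest at 5 µM averaging 50% or more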
# A number is an active result; – = inactive; · = no result shown. Shown are actives, neighbours in structure and some others; about 1.6% of the full set was active somewhere.
SMILES,TRAIL sens C8,FLuc act counter,FLuc inhib CS,PPC-1+TRAIL kill
O=[N+]([O-])c1cc(Cl)ccc1-c1nc(-c2ccccc2)no1,–,–,67,–
Cn1c(-c2ccc(Br)o2)nc2ccccc21,52,–,83,–
Clc1ccccc1C=NNc1ccccn1,–,·,·,·
COc1ccc(C(=O)COC(=O)CN2C(=O)c3ccccc3C2=O)c(OC)c1,–,·,·,·
COc1cccc(NC(=O)n2ncc3c(C)cccc32)c1,53.3,·,·,·
O=C(N/N=C/c1ccc(O)cc1)c1ccc(NC(=O)c2ccccc2Br)cc1,–,–,–,–
COc1ccc(CCN(C)C(=O)C2CCN(C(=O)Nc3ccccc3)CC2)cc1OC,–,·,·,·
CC(C)CC(=O)/C(=C\c1ccc(Cl)cc1Cl)n1cncn1,64.4,–,–,–
N#C/C(=C\c1ccc(N2CCOCC2)o1)c1nc2ccccc2[nH]1,57,–,85,–
COc1cccc(C(=O)Nc2ccc(C(F)(F)F)n(C)c2=O)c1,–,–,56,–
O=C(N/N=C/c1ccccn1)c1ccc(Br)cc1,–,–,82.3,–
COc1ccc(Nc2cccc3ccccc23)cc1,56,·,·,·
O=C(Nc1cccnc1)c1ccc(Cl)c(S(=O)(=O)N2CCCCC2)c1,–,·,·,·
O=C1/C(=C/Nc2ccc3c(c2)OCO3)CCc2ccccc21,86,–,94,–
CCc1ccc(NC(=O)c2cc(C)on2)cc1,–,–,61.2,–
COc1ccc2nc(NC(=O)c3ccccc3F)sc2c1,69.3,·,·,·
C(=NNc1ccc2ccccc2n1)c1ccccn1,87,·,·,·
C=C1CC2(OC1=O)c1ccccc1CCc1ccccc12,91,·,·,·
COc1ccc2cc3cc(C(=O)N4CCCCCC4)oc3nc2c1,50,·,·,·
CCN(CC(=O)NCCc1ccc(S(N)(=O)=O)cc1)Cc1ccccc1,–,·,·,·
O=C(O)c1cc(-c2ccc3ccccc3c2)nc2ccc(F)cc12,54,·,·,·
Cc1ccc(-c2ccc(OC(=O)c3ccc(=O)[nH]c3)c(C)c2)cc1,–,·,·,·
Cc1ccccc1-c1nc(-c2cccnc2)no1,–,–,–,–
O=C(O)c1cccc(CN2C(=O)SC(Nc3cccc4ccccc34)C2=O)c1 (centres undefined),–,–,58.0,–
COc1ccc2c(c1)CC/C(=C\Nc1ccc3c(c1)OCO3)C2=O,52,–,68,–
SMILES,TRAIL sens C8,FLuc act counter,FLuc inhib CS,PPC-1+TRAIL kill
O=C(Oc1ccc2ccccc2c1Cl)N1CCCCCC1,53,–,–,–
Cc1ccc(O)c(NC(=O)c2noc3c2CCCCC3)c1,–,–,65.3,–
COc1ccc(CN(C)C(=O)COC(=O)c2cc([N+](=O)[O-])ccc2N2CCCC2)c(OC)c1OC,–,·,·,·
C/C(=N\N(Cc1ccccc1)c1ccccc1)c1cccnc1,–,–,–,–
CC(OC(=O)CNC(=O)COc1ccccc1)C(=O)N(C)Cc1ccccc1 (centres undefined),–,·,·,·
CC(C)(C)c1ccc(OCC(=O)Nc2cccc(S(=O)(=O)NC3=NCCCCC3)c2)cc1,–,·,·,·
O=C(Nc1ccccc1)c1cc(C2CCCN(C(=O)C3CC3)C2)on1 (centres undefined),51,·,·,·
Cc1cccc2sc(N(CCCN(C)C)C(=O)c3ccc(S(=O)(=O)N4CCc5ccccc5C4)cc3)nc12,–,·,·,·
COc1ccc(C(C(=O)NC2CCCCC2)N(C(=O)CCl)c2ccc(C)cc2)cc1 (centres undefined),95,–,–,72
CCCCC1(CO)C(=O)N(c2ccccc2)N(c2ccccc2)C1=O,–,·,·,–
Cc1ncoc1C(=O)Nc1ccc2c(c1)OCCO2,–,–,–,–
CCOc1ccc(CCNC(=O)c2ccccc2OCc2c(C)noc2C)cc1OCC,–,·,·,·
CCN1CCN(c2ccc(S(=O)(=O)N3CCCCC3)cc2NC(=O)c2cc3ccccc3o2)CC1,–,·,·,·
O=C1c2c(O)ccc(O)c2C(=O)c2c(NCCNCCO)ccc(NCCNCCO)c21,82.4,·,·,·
O=C(Nc1ccc2c(c1)OCCO2)c1ccccc1,50.6,·,·,·
COc1cccc(C(=O)Nc2cccc(-c3ccc(N4CCOCC4)nn3)c2)c1,–,·,·,·
CCCCCCCCN1C(=O)[C@H](CC(=O)N2CCSCC2)C[C@@]2(C(=O)OC)CCCCC=C12,–,·,·,·
CC(C(=O)O)c1ccc(N2Cc3ccccc3C2=O)cc1 (centres undefined),–,–,62,–
O=C(CN(c1cc(Cl)ccc1Cl)S(=O)(=O)c1ccccc1)N1CCOCC1,–,·,·,·
O=C(CSc1nnc(NC(=O)c2c(F)cccc2F)s1)Nc1ccc(F)cc1,–,–,–,·
Clc1ccccc1Nc1nnc(-c2ccncc2)s1,60,–,82,64
Cc1ccc(-n2nnc(-c3cccnc3Cl)n2)cc1,61,–,72,–
Cc1cccc(/C=N/NC(=O)c2ccc(Br)cc2)c1,–,–,53.7,–
Cn1cc(C(=O)c2ccccc2)cc1-c1nc2ccccc2n1C,–,–,–,–
N#C/C(=C\c1cc(Cl)ccc1O)C(=O)NC1CCCCC1,–,–,–,–
SMILES,TRAIL sens C8,FLuc act counter,FLuc inhib CS,PPC-1+TRAIL kill
CC1=CC(=O)C(C(C)C)=C/C1=N/OS(=O)(=O)c1ccccc1,69,·,·,–
COc1ccc(OC)c(N/C(C)=C/C(=O)c2ccncc2)c1,–,·,·,·
CCN1CCN(C2=C(NS(=O)(=O)c3ccc(NC(C)=O)cc3)C(=O)c3ccccc3C2=O)CC1,–,·,·,·
NS(=O)(=O)c1ccc(NC(=O)/C=C/c2cccs2)cc1,–,·,·,–
CC(C)(C)c1ccc(C(=O)N/N=C/c2ccccn2)cc1,–,·,·,·
Cc1cc(/C=c2/sc3nc4ccccc4n3c2=O)c(C)n1-c1ccccn1,80,–,90,–
Cc1nc2ccc(-c3nc4ccc(N)cc4[nH]3)cc2[nH]1,–,–,78,–
CC(C)Oc1cccc(C(=O)NC2=NCCS2)c1,–,–,–,–
O=C(CNS(=O)(=O)c1ccc([N+](=O)[O-])cc1)N/N=C/c1ccc(O)cc1O,–,·,·,·
CCc1nc2ccc(C(=O)NCCN3CCOCC3)cn2c1N(C)Cc1ccc(OC)cc1,–,·,·,·
Cc1nn(-c2ccccc2)c(Cl)c1C(=O)N1CCN(c2ncnc3c2cnn3-c2ccccc2)CC1,73.1,–,–,–
COc1ccc(-c2cc(C(=O)N3CCCCCC3)no2)cc1,–,·,·,·
Cc1ccc(C)c(OCC(=O)Nc2ccc(S(=O)(=O)Nc3onc(C)c3C)cc2)c1,–,·,·,·
C(=C\c1ccco1)/c1nc2ccccc2[nH]1,51,–,83,–
CCOc1ccc(/C=C\C(C)=N\O)cc1,–,–,69.0,–
Cc1cccc(/C(N)=N/OC(=O)C23CC4CC(CC(C4)C2)C3)c1,–,–,62,–
COc1ccc(NC(=O)Nc2ccc(Cc3ccncc3)cc2)c(OC)c1,–,–,–,–
CCCCn1c(=O)[nH]c(=O)c2c1nc(Cn1ncc(Cl)c(Cl)c1=O)n2CCC,95.3,·,·,·
